Beta apoptosis – beta cell apoptosis inhibition | protection from apoptosis, % (test concentration not listed) | 0.8% of 300,000 active | AID 435005 | INS-1E cytokine-induced death, ATP luminescence, 48 h; percent of positive-control rescue, neutral wells zero;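 active = Every replicate reaches about 75%, or at least half do and their mean reaches it too, limit read from the data; inconclusive = At least half of replicates reach the limit but their mean does not; inactive = Under half of replicates reach the limit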;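 also: 0% = cytokine-treated negative control wells and 100% = positive control rescue; higher means more ATP so stronger rescue from cytokine killing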
UPR CHOP act – apoptotic UPR (CHOP) activation; CHO-CHOP luciferase reporter, luminescence; percent of tunicamycin response over DMSO baseline; activation, % at 10 µM; 0.34% of 330,000 active; AID 449763;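 active = at 10 µM dose, activation of 40% or more, normalized to positive control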;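 also: 100% = tunicamycin at 10 µg/mL and 0% = DMSO alone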
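Test system: CHO CHOP reporter cells. Input: 500 CHO-CHOP cells per well. Medium: F12 with 10% FBS. Technique: luciferase luminescence. Measure: percent activation relative to tunicamycin control. Dosing: 10 µM compound, 0.5% DMSO. Timing: 16-18 h cell attachment, then 6 h compound exposure, 37 °C.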
Mdm2-MdmX inh – human Mdm2/MdmX binding inhibition; inhibition, % at 8 µM; SaOS-2 split-luciferase Mdm2/MdmX complementation, luminescence; O15151+Q00987; AID 485346; 3% of 330,000 active;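 active = inhibition of at least 50% at 8 µM in the primary screen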
Target sequence (O15151 whole entry, looked up): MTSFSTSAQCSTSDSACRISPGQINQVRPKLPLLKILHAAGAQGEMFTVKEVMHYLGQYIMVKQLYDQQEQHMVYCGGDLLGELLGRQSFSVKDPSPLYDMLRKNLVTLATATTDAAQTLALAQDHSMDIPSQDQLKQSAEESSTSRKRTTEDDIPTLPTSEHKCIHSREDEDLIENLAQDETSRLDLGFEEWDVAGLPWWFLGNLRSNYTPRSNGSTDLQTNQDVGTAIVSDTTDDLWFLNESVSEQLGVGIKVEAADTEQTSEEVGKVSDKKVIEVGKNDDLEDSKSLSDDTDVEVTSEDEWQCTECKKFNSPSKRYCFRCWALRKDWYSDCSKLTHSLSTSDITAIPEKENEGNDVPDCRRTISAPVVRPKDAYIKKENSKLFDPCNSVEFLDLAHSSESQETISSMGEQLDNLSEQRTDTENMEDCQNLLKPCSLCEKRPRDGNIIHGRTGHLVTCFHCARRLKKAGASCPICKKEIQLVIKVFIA
Target sequence (Q00987 whole entry, looked up): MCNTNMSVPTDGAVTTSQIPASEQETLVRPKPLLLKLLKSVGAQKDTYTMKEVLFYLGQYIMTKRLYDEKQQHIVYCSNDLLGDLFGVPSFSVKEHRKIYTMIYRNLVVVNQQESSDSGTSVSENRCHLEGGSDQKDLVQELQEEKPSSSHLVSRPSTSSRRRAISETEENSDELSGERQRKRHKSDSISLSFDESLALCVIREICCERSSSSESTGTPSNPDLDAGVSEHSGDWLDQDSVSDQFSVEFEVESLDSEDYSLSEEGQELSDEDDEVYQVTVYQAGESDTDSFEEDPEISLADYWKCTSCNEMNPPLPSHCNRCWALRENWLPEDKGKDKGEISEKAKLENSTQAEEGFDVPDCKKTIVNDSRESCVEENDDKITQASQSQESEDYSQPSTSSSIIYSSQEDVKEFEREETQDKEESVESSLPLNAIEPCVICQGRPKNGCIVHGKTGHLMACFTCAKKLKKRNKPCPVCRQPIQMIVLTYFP
T cruzi inh – T. cruzi replication inhibition; T. cruzi beta-gal in NIH3T3, luminescence, 90 h; inhibition, % (no concentration beside the values); 1.4% of 300,000 active;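 active = mean inhibition across valid replicates above about 55%, limit read from the data; inconclusive = mean below that limit but half or more replicates reach it; inactive = mean below it, under half of replicates reach it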;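 also: signal also drops with host cell toxicity which is not excluded here; 0% = plate median of DMSO wells and 100% = zero luminescence signal; higher percent means less beta-gal luminescence so fewer parasites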
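Assay system: NIH/3T3 host cells with β-galactosidase reporter T. cruzi; input: 5,000 host fibroblasts per well; compound: single 50 nL compound addition per well in DMSO; timing: ≥90 h infection period, 3 h prior cell attachment; measured by: GalScreen β-gal luminescence, detergent lysis, 60 min; evaluation: percent inhibition of parasite-derived β-gal signal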
UPR XBP1 act – adaptive UPR (XBP1) activation. AID 463104. CHO-XBP1 luciferase reporter, IRE1-XBP1 UPR activation, luminescence; percent of tunicamycin response, DMSO as zero. activation, % at 20 µM. 0.33% of 330,000 active;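 active = versus positive control, 20 µM dose yields 30% or more activation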;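 also: 100% = tunicamycin at 10 µg/mL and 0% = DMSO only wells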
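Material: IRE1-XBP1 luciferase reporter CHO line / Quantity: one thousand reporter cells per well / Buffer or medium: F12 with 10% serum / Compound: 20 µM single concentration, DMSO 1% / Times: 6 h treatment, 37 °C / Detection: Steady-Glo luciferase glow luminescence, 10 min after reagent addition / Benchmarks: tunicamycin high, DMSO low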
CSC inhib – blocks cancer stem cells | AID 2717 | inhibition, % at 7.5 µM | cancer stem cell-like cells viability, luminescence | 1.1% of 300,000 active; in the data active = inhibition above about 75%; inconclusive = no clear call, values can overlap the other calls; tested in HMLE shEcad cells
* marks the source's active call; other numbers are inactive results. Sampled rows, rich in hits. Any-hit rate of the full collection: about 5%.

For O=C(OCn1ncc(Br)c(Br)c1=O)c1c(F)cccc1F the results were Beta apoptosis 112*, T cruzi inh 39 and CSC inhib -3.
Cn1c(CNC(=O)c2ccc(F)cc2)cc2ccccc21 was read as Beta apoptosis -4, UPR CHOP act -1, Mdm2-MdmX inh -20, T cruzi inh 11, UPR XBP1 act -2 and CSC inhib -8.
For CN(C)CCCN(C(=O)COc1ccc(Cl)cc1)c1nc2cc3c(cc2s1)OCCO3 the results were UPR CHOP act 1, Mdm2-MdmX inh 6, T cruzi inh 57*, UPR XBP1 act 3 and CSC inhib -7.
For CSc1nc(SCC(=O)NC(c2ccccc2)c2ccccc2)c2c3c(sc2n1)CN(C)CC3 the results were Beta apoptosis 30, UPR CHOP act 3, Mdm2-MdmX inh -24, T cruzi inh 64*, UPR XBP1 act 0 and CSC inhib 35.
Screening OC(COc1cccc2ccccc12)CN1CCN(c2ccccc2Cl)CC1 (centres undefined) returned Beta apoptosis -11, T cruzi inh 8 and CSC inhib 114*.
Screening CC1CCN(CC(=O)Nc2ccccc2Sc2ccccc2)CC1 returned Beta apoptosis -4, UPR CHOP act 2, Mdm2-MdmX inh -22, T cruzi inh 26, UPR XBP1 act 3 and CSC inhib 117*.
For CC1=C(C(=O)OC(C)C)C(c2ccccc2)NC(=S)N1C (centres undefined) the results were Beta apoptosis -2, UPR CHOP act 0, Mdm2-MdmX inh 15, T cruzi inh -17, UPR XBP1 act 3 and CSC inhib -9.
O=C1NN(c2ccccc2)C(=O)/C1=C/c1coc2ccccc2c1=O was read as Beta apoptosis 3, UPR CHOP act 3, Mdm2-MdmX inh -10, T cruzi inh 10, UPR XBP1 act 3 and CSC inhib 3.
`Cc1ccc(C)c2c1[nH]c1ccc([N+](=O)[O-])cc12` gave Beta apoptosis 26, UPR CHOP act 1, Mdm2-MdmX inh 26, T cruzi inh 31, UPR XBP1 act -3 and CSC inhib -4.
For Cc1cc(N/N=C/c2ccc(O)cc2O)nc(-c2ccccc2O)n1 the results were Beta apoptosis 76*, T cruzi inh 60* and CSC inhib 99*.
O=C(Cc1c[nH]c2ccccc12)NC1(C(=O)NC2CCCC2)CCCCC1 was read as Beta apoptosis -1, UPR CHOP act 1, Mdm2-MdmX inh 4, T cruzi inh -9, UPR XBP1 act 1 and CSC inhib -2.
`COc1ccc(N2Cc3ccc(C(=O)N/N=C\c4ccc(O)cc4O)cc3C2)cc1` gave Beta apoptosis 13, UPR CHOP act -1, Mdm2-MdmX inh -21, T cruzi inh 4, UPR XBP1 act -3 and CSC inhib 91*.
`O=C(N/N=C/c1ccc(F)cc1)c1cc(-c2ccccn2)nc2ccccc12` gave UPR CHOP act -1, Mdm2-MdmX inh 9 and UPR XBP1 act -1.
Screening Cc1ccsc1/C=N\NC(=O)c1n[nH]c2c1CCC2 returned Beta apoptosis 20, UPR CHOP act -5, Mdm2-MdmX inh 3, T cruzi inh -16, UPR XBP1 act -6 and CSC inhib 130*.
Screening O=C(/C=C/c1ccccc1)NC(NC(=S)Nc1ccc(C(=O)O)cc1)C(Cl)(Cl)Cl (centres undefined) returned Beta apoptosis -8, UPR CHOP act 3, Mdm2-MdmX inh -6, T cruzi inh -17, UPR XBP1 act 0 and CSC inhib -7.
O=C(NC(=S)Nc1ccccc1O)c1ccc(-c2ccc(Cl)cc2)o1 was read as Beta apoptosis -14, UPR CHOP act -2, Mdm2-MdmX inh 27, T cruzi inh -11, UPR XBP1 act -2 and CSC inhib 26.
Screening COc1ccc2cnnc(SCC(=O)Nc3ccc(C(C)=O)cc3)c2c1OC returned Beta apoptosis 3, UPR CHOP act 2, Mdm2-MdmX inh 18, T cruzi inh -16, UPR XBP1 act 2 and CSC inhib 4.
CCN(CC)c1cc(C)c(C#N)c2nc3ccccc3n12 was read as Beta apoptosis 0, UPR CHOP act 1, Mdm2-MdmX inh 14, T cruzi inh -2, UPR XBP1 act 14 and CSC inhib 8.
Screening CCCCc1nc(SCC(=O)Nc2cccc(Cl)c2)n[nH]1 returned UPR CHOP act 2, Mdm2-MdmX inh 15, T cruzi inh -9, UPR XBP1 act -3 and CSC inhib -1.
Screening CCn1cc(/C=C/c2cc[n+](C)cc2)c2ccccc21 returned Beta apoptosis 85*, T cruzi inh 55* and CSC inhib 12.
`CCc1ccc(C2NC(=S)NC3=C2C(=O)N(c2ccccc2OC)C(c2ccc(CC)cc2)N3)cc1` (centres undefined) gave Beta apoptosis -8, UPR CHOP act 3, Mdm2-MdmX inh 44, T cruzi inh 13 and UPR XBP1 act 5.
Screening C/C(=N\Nc1ccc([N+](=O)[O-])cc1[N+](=O)[O-])c1cccnc1 returned Beta apoptosis 6, UPR CHOP act -1, Mdm2-MdmX inh 19, T cruzi inh -15, UPR XBP1 act -3 and CSC inhib -4.
CN1c2ccccc2N(C)C1(C)c1ccccc1 was read as Beta apoptosis 131*, T cruzi inh 62* and CSC inhib 38.
For CCC1=NN(C(=O)c2cccc(Br)c2)C(O)(c2ccc(Br)cc2)C1 (centres undefined) the results were Beta apoptosis inconclusive, UPR CHOP act -1, Mdm2-MdmX inh 42, T cruzi inh 5, UPR XBP1 act -2 and CSC inhib 105*.
Cc1ccccc1N1CCN(C(=O)c2ccc(Oc3ccc(C(F)(F)F)cn3)cc2)CC1 was read as Beta apoptosis 4, UPR CHOP act 0, Mdm2-MdmX inh 14, T cruzi inh 58*, UPR XBP1 act -2 and CSC inhib 87*.

High-throughput results as filed in PubChem.
